Broadly, the MIC is the least concentration at which growth counts as inhibited. Higher therefore signals weaker potency.

≈ marks a conversion by molar mass, not a printed value. Some results are limits rather than exact numbers.

Data set [1] in a line: Antidermatophytic activity against Trichophyton mentagrophytes var. erinacei NCPF 375 after 7 days by broth microdilution method. The format is functional. Conditions: Arthroderma benhamiae. The procedure, abridged:
(§1)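 Broth microdilution per CLSI in RPMI 1640 with L-glutamine, no bicarbonate, buffered to pH 7.0 with 0.165 M MOPS, filter-sterilized. Test dilution series 128-0.0625 μg mL⁻¹; sterility and growth (inoculum) controls on each plate. Wells inoculated, incubated 28°C for 7 days, read visually with an inverted mirror; MIC recorded. Triplicate.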
In general terms: In broth dilution the organism is exposed to a series of concentrations in liquid medium.

The subject of data set [2] is Nannizzia gypsea. Put plainly: Antidermatophytic activity against Microsporum gypseum NCPF 580 after 7 days by broth microdilution method. Format: functional. Conditions: NCPF 580, 168 h. Put shortly:
as §1

Data set [3] relates to Epidermophyton floccosum. Briefly: Antidermatophytic activity against Epidermophyton floccosum RSKK 3027 after 7 days by broth microdilution method. The format is functional. The note with it: RSKK 3027, 168 h. Put shortly:
as §1

Data set [4] concerns Epidermophyton floccosum. Put plainly: Antidermatophytic activity against Epidermophyton floccosum isolate after 7 days by broth microdilution method. The format is functional. The note with it: 168 h. Put shortly: as §1
The nature of data set [5]: Cytotoxicity against human MRC5 cells. The format is cell-based. Conditions: read-out: MNCC. Put shortly:
(§2)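 Maximum non-toxic concentration (MNTC) determined in HeLa and MRC-5 cells by a previously described method, based on cellular morphological alteration.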

The nature of data set [6]: Cytotoxicity against human HeLa cells. The format is cell-based. The note with it: read-out: MNCC. The procedure, abridged:
as §2

Data set [7] is described as follows: Antidermatophytic activity against Trichophyton mentagrophytes var. erinacei isolate after 7 days by broth microdilution method. The format is functional. The note with it: Arthroderma benhamiae. The procedure, abridged: as §1
In data set [8] the test system is Nannizzia gypsea. Briefly: Antidermatophytic activity against Microsporum gypseum isolate after 7 days by broth microdilution method. The format is functional. Conditions: 168 h. The procedure, abridged: as §1

In the case of `O=c1cc(CCl)oc(CN2CCN(c3ccccc3)CC2)c1O`, the MIC in data set [1] was 8 µg/mL (≈ 23.9 µM); in data set [2] it was 8 µg/mL (≈ 23.9 µM); in data set [3] it was 4 µg/mL (≈ 11.9 µM); in data set [4] it was 8 µg/mL (≈ 23.9 µM); in data set [7], 16 µg/mL (≈ 47.8 µM); in data set [8] it was 8 µg/mL (≈ 23.9 µM). Moreover, the MNTC in data set [5] and in data set [6] was at least 256 µg/mL throughout.

Turning to `CC(=O)c1ccc(N2CCN(Cc3oc(CCl)cc(=O)c3O)CC2)cc1`, the MIC in data set [1], in data set [2], in data set [3], in data set [4], in data set [7] and in data set [8] was 16 µg/mL (≈ 42.5 µM) each time. Also, the MNTC in data set [5] and in data set [6] was at least 512 µg/mL each time.

(Values after ChEMBL document CHEMBL2390844, “Evaluation of bioactivities of chlorokojic acid derivatives against dermatophytes couplet with cytotoxicity” (Bioorg Med Chem Lett, 2013).)
